From PubChem BioAssay
Compounds with a hit are over-represented: about 3.8% of the library has one in this group of screens.
hERG rescue = hERG rescue from dofetilide block, primary screen, cell-based, CHO-hERG, FluxOR thallium flux, dofetilide IC70; Voltage-gated inwardly rectifying potassium channel KCNH2 (Homo sapiens), Q12809; dofetilide IC70 present; activation (rescue from dofetilide block), less the hit threshold, % at 10 µM; hit rate 0.51% among 310,000;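 active means activation above the mean of controls blocked by dofetilide plus 5 SD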;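 further: thallium influx through hERG after potassium depolarization seen as dye fluorescence rise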
KCNQ1 act = potentiators or activators of KCNQ1 channel, primary screen, cell-based, thallium flux, high-throughput | CHO-K1 KCNQ1, thallium flux FluxOR fluorescence; stronger effect = higher value | Potassium voltage-gated channel subfamily KQT member 1 (Homo sapiens), P51787 | B-score at 10 µM | hit rate 0.35% among 310,000;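 active means fluorescence ratio B-score, a plate-corrected score, at least three library SD, with initial intensity B-score within 5 SD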
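Test system: CHO-K1 cells stably expressing KCNQ1 / Medium: assay buffer / Also added: depolarizing K+/Tl+ stimulus, K2SO4 and Tl2SO4 each 12.5 mM in 5x stock / Incubation: 90 min dye loading and 20 min compound exposure, both at room temperature / Signal: thallium influx via FluxOR fluorescence, kinetic imaging / Evaluation: B score of baseline-normalized fluorescence ratio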
Kir21 block = inhibitors of mouse Kir2.1 inward-rectifier potassium channel | hit rate 0.85% among 310,000 | Inward rectifier potassium channel 2 (Mus musculus), P35561 | HEK293-Kir2.1, FluxOR thallium flux fluorescence; stronger effect = lower value | B-score at 10 µM;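 active means fluorescence ratio B-score at or below minus 3 SD of library scores, with starting-brightness B-score within 2 SD, cut at about -4.2 in these data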;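 further: channel flux triggered by added potassium and thallium sulfate stimulus; B-score of peak minus minimum fluorescence over baseline after thallium stimulus; more negative B-score means stronger Kir2.1 block with less thallium influx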
KCNK3 inh = human KCNK3 channel inhibitors, primary screen, CHO cells, FluxOR thallium flux, B-score | Potassium channel subfamily K member 3 (Homo sapiens), O14649 | FluxOR fluorescence; stronger effect = lower value | hit rate 0.84% among 340,000 | B-score at 10 µM;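 active means B-score under library mean minus 4 SD, starting fluorescence ratio at most library mean plus 5 SD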;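 further: more negative B-score means stronger inhibition of thallium flux through KCNK3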
KCNK9 inh = KCNK9 potassium channel inhibitors, primary screen, HEK293 cells, thallium flux; Potassium channel subfamily K member 9 (Homo sapiens), Q9NPC2; FluxOR thallium flux fluorescence; stronger effect = lower value; B-score at 10 µM; hit rate 1.2% among 310,000; AID 488922, 2010;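 active means ratio B-score over 3 SD below the library mean, with starting fluorescence within 5 SD of its mean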;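 further: negative B-score means less thallium flux so channel inhibition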
KCNQ1 block = inhibitors of human KCNQ1 channel, primary screen, cell-based, thallium flux, high-throughput; Potassium voltage-gated channel subfamily KQT member 1 (Homo sapiens), P51787; CHO-K1 KCNQ1, FluxOR thallium flux fluorescence; stronger effect = higher value; B-score at 10 µM; hit rate 1.3% among 310,000; AID 2642, 2010;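 active means compounds whose thallium flux B-score, printed positive for inhibition, exceeds three library SD while starting fluorescence stays within three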;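 further: channel opened by potassium depolarization with thallium stimulus after 20 min compound exposure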
KCNK9 inh conf = KCNK9 potassium channel inhibitors, confirmation, HEK293 cells, thallium flux, duplicate. shares compounds with KCNK9 inh. FluxOR thallium flux fluorescence. inhibition, % at 10 µM. hit rate 43% among 4,900;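 active means thallium signal inhibited by more than 5 SD of the compound-free buffer control wells, on both duplicate plates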;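 further: 0% = assay buffer control wells without compound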
Kir21 sel = mouse Kir2.1 channel inhibition, confirmation, selectivity assay for KCNK9 modulator project, cell-based, HEK293, thallium flux; shares compounds with KCNK9 inh; inhibition, % at 10 µM; Kir2.1 cells, FluxOR thallium flux fluorescence; AID 492993, 2010; hit rate 4% among 4,900;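 active means thallium signal drop more than 5 SD beyond the mean of the no-compound control wells, seen in both duplicate plates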;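 further: signal is fluorescence rise after thallium addition divided by baseline fluorescence; plate controls were assay buffer only for no effect and full block by chlorpromazine control for full effect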
KCNK9 uninduced = thallium flux in non-induced HEK293 cells, confirmation, counter-screen for KCNK9 inhibitor project, cell-based, second counter screen, non-induced KCNK9-HEK293. shares compounds with KCNK9 inh. FluxOR thallium flux. inhibition, % at 10 µM. hit rate 40% among 4,900;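 active means thallium signal drop beyond 5 SD of the untreated control mean, on both duplicate plates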;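 further: plate controls were buffer only IC0 wells for no effect and SID17386958 at its maximal inhibitory level for full effect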
KCNK3 confirm = retest of human KCNK3 channel inhibitors, confirmation, CHO cells, FluxOR thallium flux, triplicate; hit rate 99% among 2,400; FluxOR fluorescence; 0% buffer, 100% carvedilol maximal block; shares compounds with KCNK3 inh; AID 651638, 2012; ratio percent of control, % at 10 µM;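 active means ratio percent of control, averaged over triplicates, above buffer control mean plus 5 SD, cut at about 64% in these data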;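 further: ratio is the fluorescence rise from min to max over baseline after thallium stimulus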
KCNK3 noninduced = thallium flux inhibition in non-induced cells, primary screen, counter-screen for KCNK3 inhibitor project, cell-based, non-induced KCNK3 line, FluxOR thallium, triplicate. shares compounds with KCNK3 inh. non-induced KCNK3 parental cells; stronger effect = lower value. thallium flux ratio (lower = more inhibition) at 10 µM. hit rate 40% among 2,400. AID 651747, 2012;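 active means thallium flux ratio, averaged over three wells, more than 5 SD below the buffer control mean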;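 further: host cells are CHO cells without KCNK3 induction; ratio is peak minus trough fluorescence over baseline then normalized to buffer controls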
* hit, by the source's call; i = inactive; . = no result shown.

SMILES	hERG rescue	KCNQ1 act	Kir21 block	KCNK3 inh	KCNK9 inh	KCNQ1 block	KCNK9 inh conf	Kir21 sel	KCNK9 uninduced	KCNK3 confirm	KCNK3 noninduced
Cc1sc2nc(C3CC3)nc(N3CCN(C(=O)c4ccc(F)cc4)CC3)c2c1C	-7	i	1.1	-13*	-14*	i	29%*	i	28%*	92*	i
Cc1csc(NC(=O)CSc2nc3ccccc3c3c2CCCC3)n1	-1	i	1.6	i	i	i	i	i	i	.	.
Cc1onc(C(N)=O)c1C(=O)Nc1ncc(C(F)(F)F)cc1Cl	-10	i	0.75	i	i	i	.	.	.	.	.
CC(C)CC(c1nnnn1Cc1cccs1)N1CCN(c2nc3ccccc3s2)CC1 (stereo not given)	-12	i	-1.1	-10*	-12*	i	38%*	i	i	129*	0.12*
CN1\C(=C/C=C/C=C/C=[N+](C)C)C(C)(C)c2ccccc21	-53	i	-13*	-13*	-8.3*	16*	58%*	76%*	58%*	155*	0.085*
O=C(Nc1cccc(NC(=O)c2ccccc2Cl)c1)c1cccs1	-2	i	-0.28	i	-13*	i	57%*	i	28%*	112*	i
COCCn1c(SCCOc2ccccc2)nc2ccccc2c1=O	-11	i	-2.3	-9*	-11*	i	38%*	i	46%*	114*	0.14*
Cc1ccc(NC(=O)c2sc3ccccc3c2Cl)nc1	-6	i	0.05	i	-15*	i	56%*	i	30%*	87*	i
COc1ccc(CSc2nc(C)cc(C)c2S(C)(=O)=O)cc1	-4	i	-3.6	-11*	-11*	i	40%*	i	34%*	111*	i
CCn1cc(/C=N/N=C2\CCC3C4CCc5cc(O)ccc5C4CC[C@]23C)c(C)n1 (stereo not given in full)	-8	i	0.49	i	i	i	i	i	i	.	.
CC(=O)Nc1ccc(NC(=O)C(C)Oc2ccc(Cl)cc2Cl)cc1 (stereo not given)	-7	i	-1.1	i	i	i	.	.	.	.	.
O=C(Nc1ccc(O)cc1)c1ccccc1OCc1ccccc1	-2	i	-2.4	i	i	i	.	.	.	.	.
O=C(c1ccco1)N1CCN(c2nc(C3CC3)nc3sc4c(c23)CCCC4)CC1	-18	i	0.75	-8.7*	-19*	i	66%*	i	28%*	117*	0.13*
Brc1ccc(CNc2cc3c(cc2Br)OCCO3)cc1	-3	i	1.7	i	-9.1*	i	28%*	i	42%*	103*	i
